Laboratory results: PubChem BioAssay AID485271 (The Scripps Research Institute Molecular Screening Center, 2010)

Assay: HCV J6/JFH-1 viral RNA reduction – Huh-7.5 cells, quantitative PCR, fluorescence, counter-screen for HCV core dimerization inhibitor project, late-stage follow-up (AID 485271)
Settings: Huh-7.5 HCV J6/JFH-1 infection, RT-qPCR viral RNA
Outline: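 Material: Huh-7.5 human hepatoma cells infected with HCV 2a J6/JFH-1 / Reagent: HCV J6/JFH-1 virus alongside compound / Compound: tenfold series, 100 to 0.001 µM / Detection: TaqMan RT-qPCR of viral RNA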

Cc1ccc(Cc2c(C)nc3nc(SCC(=O)NCCCN4CCCCCC4)nn3c2C)cc1 showed an IC50 (time point 1) of 6.6 µM and an IC50 (time point 2) of 12 µM.
